Reference: ChEMBL document CHEMBL4689842, “EUbOPEN Chemogenomics Library wave 1” (2021)
Where “and” joins values, the source holds several entries; their conditions need not be identical. Equal entries are not always repeated.

System: Fibroblast
Experiment: Multiplex assay against human fibroblast
Type: toxicity, cell-based
In short: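 Hoechst33342, BioTracker Green Microtubule Cytoskeleton Dye, MitoTracker Red and Annexin V Alexa Fluor 680 were added to live cells at seeding, and imaging on a CQ1 microscope at 37°C and 5% CO2 followed compound addition. Gating by CellPathfinder machine learning separated cells into Hoechst high-intensity objects or normal cells, then normal cells into healthy, pyknosed or fragmented nuclei, then pyknosed cells into mitotic or apoptotic. Per cents of healthy-nucleus cells are reported for the tubulin, mitochondrial-mass and membrane-permeability phenotypes.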

[1] = 12 h, 10 µM, compound concentration 10 uM, replicate 1
[2] = 12 h, 10 µM, compound concentration 10 uM, replicate 2
[3] = 24 h, 10 µM, compound concentration 10 uM, replicate 1
[4] = 24 h, 10 µM, compound concentration 10 uM, replicate 2
[5] = 12 h, 1 µM, compound concentration 1 uM, replicate 1
[6] = 12 h, 1 µM, compound concentration 1 uM, replicate 2
[7] = 24 h, 1 µM, compound concentration 1 uM, replicate 1
[8] = 24 h, 1 µM, compound concentration 1 uM, replicate 2
[9] = 48 h, 1 µM, compound concentration 1 uM, replicate 1
[10] = 48 h, 1 µM, compound concentration 1 uM, replicate 2
[11] = 48 h, 10 µM, compound concentration 10 uM, replicate 1
[12] = 48 h, 10 µM, compound concentration 10 uM, replicate 2

CN1C(=O)c2sccc2N(C)c2nc(Nc3ccc(S(N)(=O)=O)cc3)ncc21
Population Apoptotic (%) [1]: 73% and 80%
Population Fragmented Nuclei (%) [1]: 30% and 28%
Population Healthy Nuclei (%) [1]: 50% and 56%
Population Hoechst High Intensity Objects (%) [1]: 9% and 15%
Population Membrane Permeable-Phenotype (%) [1]: 7% and 4%
Population Mitochondria Different-Phenotype (%) [1]: 7%
Population Mitotic Cells (%) [1]: 26% and 20%
Population Normal (%) [1]: 90% and 84%
Population Pyknosed Nuclei (%) [1]: 18% and 14%
Population Tubulin-Different-Phenotype (%) [1]: 3% and 7%
Total Cell Count [1]: 224 and 198
Population Fragmented Nuclei (%) [2]: 52%
Population Healthy Nuclei (%) [2]: 36% and 33%
Population Hoechst High Intensity Objects (%) [2]: 32% and 34%
Population Membrane Permeable-Phenotype (%) [2]: 13% and 8%
Population Mitochondria Different-Phenotype (%) [2]: 13% and 0%
Population Mitotic Cells (%) [2]: 42% and 100%
Population Normal (%) [2]: 67% and 65%
Population Pyknosed Nuclei (%) [2]: 11% and 13%
Population Tubulin-Different-Phenotype (%) [2]: 4% and 0%
Total Cell Count [2]: 91 and 55
Population Apoptotic (%) [3]: 55% and 72%
Population Fragmented Nuclei (%) [3]: 23% and 27%
Population Healthy Nuclei (%) [3]: 60% and 52%
Population Hoechst High Intensity Objects (%) [3]: 14% and 16%
Population Membrane Permeable-Phenotype (%) [3]: 8%
Population Mitochondria Different-Phenotype (%) [3]: 2%
Population Mitotic Cells (%) [3]: 44% and 27%
Population Normal (%) [3]: 85% and 83%
Population Pyknosed Nuclei (%) [3]: 15% and 20%
Population Tubulin-Different-Phenotype (%) [3]: 5% and 3%
Total Cell Count [3]: 219 and 217
Population Apoptotic (%) [4]: 45% and 50%
Population Fragmented Nuclei (%) [4]: 59% and 52%
Population Healthy Nuclei (%) [4]: 23% and 36%
Population Hoechst High Intensity Objects (%) [4]: 33% and 37%
Population Membrane Permeable-Phenotype (%) [4]: 0%
Population Mitochondria Different-Phenotype (%) [4]: 6% and 0%
Population Mitotic Cells (%) [4]: 54% and 50%
Population Normal (%) [4]: 66% and 62%
Population Pyknosed Nuclei (%) [4]: 17% and 11%
Population Tubulin-Different-Phenotype (%) [4]: 6% and 15%
Total Cell Count [4]: 96 and 58

CN1CCCC(n2nc(Cc3ccc(Cl)cc3)c3ccccc3c2=O)CC1.Cl (stereo not drawn) [AZELASTINE HYDROCHLORIDE]
Population Apoptotic (%) [5]: 47%
Population Fragmented Nuclei (%) [5]: 25%
Population Healthy Nuclei (%) [5]: 50%
Population Hoechst High Intensity Objects (%) [5]: 11%
Population Membrane Permeable-Phenotype (%) [5]: 26%
Population Mitochondria Different-Phenotype (%) [5]: 9%
Population Mitotic Cells (%) [5]: 52%
Population Normal (%) [5]: 88%
Population Pyknosed Nuclei (%) [5]: 23%
Population Tubulin-Different-Phenotype (%) [5]: 65%
Total Cell Count [5]: 92
Population Apoptotic (%) [6]: 25%
Population Fragmented Nuclei (%) [6]: 6%
Population Healthy Nuclei (%) [6]: 84%
Population Membrane Permeable-Phenotype (%) [6]: 7%
Population Mitochondria Different-Phenotype (%) [6]: 57%
Population Mitotic Cells (%) [6]: 75%
Population Pyknosed Nuclei (%) [6]: 8%
Population Tubulin-Different-Phenotype (%) [6]: 68%
Total Cell Count [6]: 51
Population Apoptotic (%) [1]: 74%
Population Fragmented Nuclei (%) [1]: 26%
Population Healthy Nuclei (%) [1]: 38%
Population Hoechst High Intensity Objects (%) [1]: 18%
Population Membrane Permeable-Phenotype (%) [1]: 13%
Population Mitochondria Different-Phenotype (%) [1]: 55%
Population Mitotic Cells (%) [1]: 25%
Population Normal (%) [1]: 81%
Population Pyknosed Nuclei (%) [1]: 34%
Population Tubulin-Different-Phenotype (%) [1]: 93%
Total Cell Count [1]: 138
Population Apoptotic (%) [2]: 57%
Population Fragmented Nuclei (%) [2]: 14%
Population Healthy Nuclei (%) [2]: 70%
Population Hoechst High Intensity Objects (%) [2]: 4%
Population Membrane Permeable-Phenotype (%) [2]: 84%
Population Mitochondria Different-Phenotype (%) [2]: 98%
Population Mitotic Cells (%) [2]: 42%
Population Normal (%) [2]: 95%
Population Pyknosed Nuclei (%) [2]: 15%
Population Tubulin-Different-Phenotype (%) [2]: 100%
Total Cell Count [2]: 96
Population Apoptotic (%) [7]: 40%
Population Fragmented Nuclei (%) [7]: 31%
Population Healthy Nuclei (%) [7]: 42%
Population Hoechst High Intensity Objects (%) [7]: 10%
Population Membrane Permeable-Phenotype (%) [7]: 36%
Population Mitochondria Different-Phenotype (%) [7]: 11%
Population Mitotic Cells (%) [7]: 59%
Population Normal (%) [7]: 89%
Population Pyknosed Nuclei (%) [7]: 25%
Population Tubulin-Different-Phenotype (%) [7]: 66%
Total Cell Count [7]: 95
Population Apoptotic (%) [8]: 50%
Population Fragmented Nuclei (%) [8]: 7%
Population Healthy Nuclei (%) [8]: 76%
Population Hoechst High Intensity Objects (%) [8]: 8%
Population Membrane Permeable-Phenotype (%) [8]: 10%
Population Mitochondria Different-Phenotype (%) [8]: 57%
Population Mitotic Cells (%) [8]: 50%
Population Normal (%) [8]: 91%
Population Pyknosed Nuclei (%) [8]: 15%
Population Tubulin-Different-Phenotype (%) [8]: 50%
Total Cell Count [8]: 57
Population Apoptotic (%) [3]: 84%
Population Fragmented Nuclei (%) [3]: 32%
Population Healthy Nuclei (%) [3]: 53%
Population Hoechst High Intensity Objects (%) [3]: 18%
Population Membrane Permeable-Phenotype (%) [3]: 17%
Population Mitochondria Different-Phenotype (%) [3]: 62%
Population Mitotic Cells (%) [3]: 15%
Population Normal (%) [3]: 81%
Population Pyknosed Nuclei (%) [3]: 14%
Population Tubulin-Different-Phenotype (%) [3]: 90%
Total Cell Count [3]: 161
Population Apoptotic (%) [4]: 95%
Population Fragmented Nuclei (%) [4]: 16%
Population Healthy Nuclei (%) [4]: 58%
Population Hoechst High Intensity Objects (%) [4]: 4%
Population Membrane Permeable-Phenotype (%) [4]: 98%
Population Mitochondria Different-Phenotype (%) [4]: 100%
Population Mitotic Cells (%) [4]: 4%
Population Normal (%) [4]: 95%
Population Pyknosed Nuclei (%) [4]: 25%
Population Tubulin-Different-Phenotype (%) [4]: 100%
Total Cell Count [4]: 96
Population Apoptotic (%) [9]: 58%
Population Fragmented Nuclei (%) [9]: 38%
Population Healthy Nuclei (%) [9]: 41%
Population Hoechst High Intensity Objects (%) [9]: 11%
Population Membrane Permeable-Phenotype (%) [9]: 28%
Population Mitochondria Different-Phenotype (%) [9]: 11%
Population Mitotic Cells (%) [9]: 41%
Population Normal (%) [9]: 88%
Population Pyknosed Nuclei (%) [9]: 20%
Population Tubulin-Different-Phenotype (%) [9]: 54%
Total Cell Count [9]: 95
Population Apoptotic (%) [10]: 75%
Population Fragmented Nuclei (%) [10]: 31%
Population Healthy Nuclei (%) [10]: 61%
Population Hoechst High Intensity Objects (%) [10]: 8%
Population Membrane Permeable-Phenotype (%) [10]: 10%
Population Mitochondria Different-Phenotype (%) [10]: 1%
Population Mitotic Cells (%) [10]: 25%
Population Normal (%) [10]: 91%
Population Pyknosed Nuclei (%) [10]: 7%
Population Tubulin-Different-Phenotype (%) [10]: 73%
Total Cell Count [10]: 123
Population Apoptotic (%) [11]: 90%
Population Fragmented Nuclei (%) [11]: 40%
Population Healthy Nuclei (%) [11]: 52%
Population Hoechst High Intensity Objects (%) [11]: 30%
Population Membrane Permeable-Phenotype (%) [11]: 13%
Population Mitochondria Different-Phenotype (%) [11]: 34%
Population Mitotic Cells (%) [11]: 10%
Population Normal (%) [11]: 69%
Population Pyknosed Nuclei (%) [11]: 6%
Population Tubulin-Different-Phenotype (%) [11]: 84%
Total Cell Count [11]: 207
Population Apoptotic (%) [12]: 66%
Population Fragmented Nuclei (%) [12]: 38%
Population Healthy Nuclei (%) [12]: 57%
Population Hoechst High Intensity Objects (%) [12]: 25%
Population Membrane Permeable-Phenotype (%) [12]: 22%
Population Mitochondria Different-Phenotype (%) [12]: 39%
Population Mitotic Cells (%) [12]: 33%
Population Normal (%) [12]: 74%
Population Pyknosed Nuclei (%) [12]: 3%
Population Tubulin-Different-Phenotype (%) [12]: 88%
Total Cell Count [12]: 253
